Test results published in ChEMBL document CHEMBL3259792 (Eur J Med Chem, 2014).

Experiments:
[1] = system: Human immunodeficiency virus 1; assay: Ratio of EC50 for HIV1 harboring reverse transcriptase Y181C mutant to EC50 for wild type HIV1 NL4.3; assay type: functional
Procedure, shortened: (§1)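 Fold change is the EC50 against the named mutant strain divided by the EC50 against wild-type HIV-1 NL4-3. […] Means of 2–3 independent experiments in triplicate.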

[2] = system: Human immunodeficiency virus 1; assay: Ratio of EC50 for HIV1 harboring reverse transcriptase K103N mutant to EC50 for wild type HIV1 NL4.3; assay type: functional; procedure, shortened: as §1
[3] = Selectivity index, ratio of CC50 for human MT4 cells to EC50 for HIV1 NL4.3 infected in human MT4 cells; assay type: toxicity, cell-based; conditions: read-out: Ratio CC50/EC50
Procedure, shortened: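 Ratio CC₅₀/EC₅₀. CC₅₀ is from mock-infected MT-4 cells and EC₅₀ from HIV-1 NL4-3-infected MT-4 cells, both read by MTT at day 5 post-infection.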

[4] = system: Human immunodeficiency virus 1; assay: Antiviral activity against HIV1 harboring reverse transcriptase […] mutant infected in human MT4 cells assessed as inhibition of virus-induced cell death measured after 5 days of infection by MTT method; assay type: functional, organism-based; conditions: Human immunodeficiency virus 1, MT4, 120 h
Procedure, shortened: (§2)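 MT-4 cells infected with the named NNRTI-resistant HIV-1 RT mutant strain, in the presence of a range of compound concentrations. Viable cells counted at day 5 post-infection by tetrazolium (MTT) colorimetry. […] Mean of 2–3 independent experiments, each in triplicate.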

[5] = system: Human immunodeficiency virus 1; assay: Ratio of EC50 for HIV1 harboring reverse transcriptase K103N/Y181C double mutant to EC50 for wild type HIV1 NL4.3; assay type: functional; procedure, shortened: as §1
[6] = Cytotoxicity against human MT4 cells assessed as cell viability by MTT assay; assay type: cell-based
Procedure, shortened: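 Mock-infected MT-4 cells exposed to a range of compound concentrations. Viable cells measured by MTT colorimetry at day 5. CC₅₀ = concentration causing 50% death of non-infected cells. Means of two to three independent experiments, each in triplicate.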

[7] = system: Human immunodeficiency virus 1; assay: Antiviral activity against HIV1 harboring reverse transcriptase K103N mutant infected in human MT4 cells assessed as inhibition of virus-induced cell death measured after 5 days of infection by MTT method; assay type: functional, organism-based; conditions: Human immunodeficiency virus 1, MT4, 120 h; procedure, shortened: as §2
[8] = target: T1, Human immunodeficiency virus type 1 reverse transcriptase (Human immunodeficiency virus 1, UniProt Q72547); assay: Inhibition of HIV1 wild-type reverse transcriptase using [3H]dTTP by scintillation counting
[9] = target: T1, Human immunodeficiency virus type 1 reverse transcriptase; assay: Inhibition of HIV1 wild-type reverse transcriptase Y181I/Y181C mutant using [3H]dTTP by scintillation counting
[10] = system: Human immunodeficiency virus 1; assay: Antiviral activity against HIV1 harboring reverse transcriptase Y181C mutant infected in human MT4 cells assessed as inhibition of virus-induced cell death measured after 5 days of infection by MTT method; assay type: functional, organism-based; conditions: Human immunodeficiency virus 1, MT4, 120 h; procedure, shortened: as §2
[11] = system: Human immunodeficiency virus 1; assay: Antiviral activity against HIV1 NL4.3 infected in human MT4 cells assessed as inhibition of virus-induced cell death measured after 5 days of infection by MTT method; assay type: functional, organism-based; conditions: Human immunodeficiency virus 1, NL4.3, MT4, 120 h
Procedure, shortened: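 Lymphoid MT-4 cells (NIH AIDS Reagent Program) infected with HIV-1 NL4-3 in the presence of varying compound concentrations. On day 5 post-infection, viable cells were counted by MTT tetrazolium colorimetry. EC₅₀ = concentration inhibiting virus-induced cell death by 50%. Means of two to three independent experiments, each in triplicate.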

[12] = system: Human immunodeficiency virus 1; assay: Ratio of EC50 for HIV1 harboring reverse transcriptase […] mutant to EC50 for wild type HIV1 NL4.3; assay type: functional; procedure, shortened: as §1
[13] = system: Human immunodeficiency virus 1; assay: Antiviral activity against HIV1 harboring reverse transcriptase K103N/Y181C double mutant infected in human MT4 cells assessed as inhibition of virus-induced cell death measured after 5 days of infection by MTT method; assay type: functional, organism-based; conditions: Human immunodeficiency virus 1, MT4, 120 h; procedure, shortened: as §2
[14] = system: Human immunodeficiency virus 2; assay: Antiviral activity against HIV-2 ROD infected in human CEM cells assessed as protection of cells monitored by giant cell formation by microscopy; assay type: functional, organism-based; conditions: Human immunodeficiency virus 2, ISOLATE ROD, CCRF-CEM
Procedure, shortened: (§3)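 Human CEM cultures (~3 × 10⁵ cells/mL) infected with ~100 CCID₅₀ per mL of HIV-1 IIIB or HIV-2 ROD, seeded with serial compound dilutions. Incubated 4 days at 37 °C; syncytium (giant cell) formation scored by microscopy. EC₅₀ = concentration protecting cells from viral cytopathicity by 50%. Means of two to three independent experiments, each in triplicate.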

[15] = system: Human immunodeficiency virus 1; assay: Ratio of efavirenz EC50 to compound EC50 for HIV1 harboring reverse transcriptase L100I mutant infected in human MT4 cells; assay type: functional
[16] = target: Human immunodeficiency virus type 1 reverse transcriptase (Human immunodeficiency virus 1, UniProt Q72547, K103N); assay: Inhibition of HIV1 wild-type reverse transcriptase K103N mutant using [3H]dTTP by scintillation counting
[17] = target: Human immunodeficiency virus type 1 reverse transcriptase (Human immunodeficiency virus 1, UniProt Q72547, L100I); assay: Inhibition of HIV1 wild-type reverse transcriptase L100I mutant using [3H]dTTP by scintillation counting
Procedure, shortened: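 RNA-dependent DNA polymerase activity of recombinant RT (2–4 nM) on poly(rA)/oligo(dT) 10:1 with [3H]dTTP (1 Ci/mmol). Incubation at 37 °C. Acid-insoluble radioactivity collected on GF/C filters after 5% cold TCA, counted by scintillation.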

[18] = system: Human immunodeficiency virus 1; assay: Antiviral activity against HIV1 3B infected in human CEM cells assessed as protection of cells monitored by giant cell formation by microscopy; assay type: functional, organism-based; conditions: Human immunodeficiency virus 1, 3B, CCRF-CEM; procedure, shortened: as §3
[19] = system: Human immunodeficiency virus 1; assay: Ratio of efavirenz EC50 to compound EC50 for HIV1 harboring reverse transcriptase K103N mutant infected in human MT4 cells; assay type: functional
[20] = system: Human immunodeficiency virus 1; assay: Ratio of AZT EC50 to compound EC50 for HIV1 harboring reverse transcriptase K103N mutant infected in human MT4 cells; assay type: functional
[21] = system: Human immunodeficiency virus 1; assay: Ratio of efavirenz EC50 to compound EC50 for HIV1 harboring reverse transcriptase Y181C mutant infected in human MT4 cells; assay type: functional
[22] = system: Human immunodeficiency virus 1; assay: Ratio of EC50 for HIV1 harboring reverse transcriptase Y188L mutant to EC50 for wild type HIV1 NL4.3; assay type: functional; procedure, shortened: as §1
[23] = system: Human immunodeficiency virus 1; assay: Antiviral activity against HIV1 harboring reverse transcriptase Y188L mutant infected in human MT4 cells assessed as inhibition of virus-induced cell death measured after 5 days of infection by MTT method; assay type: functional, organism-based; conditions: Human immunodeficiency virus 1, MT4, 120 h; procedure, shortened: as §2
[24] = system: Human immunodeficiency virus 1; assay: Ratio of efavirenz EC50 to compound EC50 for HIV1 harboring reverse transcriptase Y188L mutant infected in human MT4 cells; assay type: functional
[25] = target: Human immunodeficiency virus type 1 reverse transcriptase (Human immunodeficiency virus 1, UniProt Q72547, V106A); assay: Inhibition of HIV1 wild-type reverse transcriptase V106A mutant using [3H]dTTP by scintillation counting
[26] = system: Human immunodeficiency virus 1; assay: Ratio of EC50 for HIV1 harboring reverse transcriptase K103N mutant to EC50 for wild type HIV1 3B; assay type: functional

SMILES	Ratio EC50 [1]	Ratio EC50 [2]	selectivity ratio [3]	EC50 [4] [nM]	Ratio EC50 [5]	CC50 [6] [nM]	EC50 [7] [nM]	IC50 [8] [nM]	IC50 [9] [nM]	EC50 [10] [nM]	EC50 [11] [nM]	Ratio EC50 [12]	EC50 [13] [nM]	EC50 [14] [nM]	Ratio EC50 [15]	IC50 [16] [nM]	IC50 [17] [nM]	EC50 [18] [nM]	Ratio EC50 [22]	EC50 [23] [nM]	further results
Cc1cc(C)cc(S(=O)(=O)c2c(C(=O)NCc3ccccc3F)[nH]c3ccc(Cl)cc23)c1	324	11.5	> 78100	5.4	3153	> 53100	7.8	180	> 20000	220	0.68	7.9	2140	> 2000	10	100	70	3.6			
Cc1cc(C)cc(S(=O)(=O)c2c(C(=O)NCc3cccc(F)c3)[nH]c3ccc(Cl)cc23)c1	6.3	6.5	> 78100	5	20391	> 53100	4.4	70	> 20000	4.3	0.68	7.4	13900	> 10000	10	160	40	4.3			Ratio EC50 [19]: >546; Ratio EC50 [20]: > 3; Ratio EC50 [21]: 37
Cc1cc(C)cc(S(=O)(=O)c2c(C(=O)NCc3ccc(F)cc3)[nH]c3ccc(Cl)cc23)c1	145	14.5	> 48300	5.9	45750	> 53100	16	26	> 20000	160	1.1	5.4	50300	> 10000	10	24	30	5.3			
Cc1cc(C)cc(S(=O)(=O)c2c(C(=O)NCc3ccccc3[N+](=O)[O-])[nH]c3ccc(Cl)cc23)c1	20	7.5	> 62800		2335	> 50200	6	23	> 20000	16	0.8		1870			23			351	281	Ratio EC50 [24]: 2.7
Cc1cc(C)cc(S(=O)(=O)c2c(C(=O)NCc3ccc(N)cc3)[nH]c3ccc(Cl)cc23)c1	52	20			2847	6370	4.2	7.7	201	11	0.21		598			34			2338	491	Ratio EC50 [19]: > 546; Ratio EC50 [20]: >3; Ratio EC50 [24]: 1.5
Cc1cccc(CCNC(=O)c2[nH]c3ccc(Cl)cc3c2S(=O)(=O)c2cc(C)cc(C)c2)c1	194	42	> 8380	31	>8383	> 52000	260	190	> 20000	1200	6.2	5	> 51900	> 25000		> 20000	1300	7.3			
Cc1cc(C)cc(S(=O)(=O)c2c(C(=O)N[C@H](C)c3ccccc3)[nH]c3ccc(Cl)cc23)c1	41	2			795		4.3	39	2530	86	2.1		1670			90	50		92	193	IC50 [25]: 65 nM
Cc1cc(C)cc(S(=O)(=O)c2c(C(=O)N[C@@H](C)c3ccccc3)[nH]c3ccc(Cl)cc23)c1	550	20			>5778		128	50	> 20000	3470	6.3		> 36400			9400	80		>5778	> 36400	IC50 [25]: 28 nM
Cc1cc(C)cc(S(=O)(=O)c2c(C(=O)NC(C)c3ccccc3)[nH]c3ccc(Cl)cc23)c1 (racemic)	1200	55	> 206000	26	5445	> 53500	33	40	8230	720	0.6	43	3270	> 10000		540	70	16			IC50 [25]: 50 nM
Cc1cc(C)cc(S(=O)(=O)c2c(C(=O)NC(C)Cc3ccccc3)[nH]c3ccc(Cl)cc23)c1 (racemic)	>11			380	23		530			> 1000		4.2	> 2080					91	>11	> 1000	Ratio EC50 [26]: 5.8
